Data published in ChEMBL document CHEMBL1123901, “Inhibition of delayed hypersensitivity reactions by cinnamyl 1-thioglycosides” (J Med Chem, 1987).

Legend:
Type in all cases: functional
Cavia porcellus [1] = species on record: Cavia porcellus; assay: [3H]thymidine uptake was determined by liquid scintillation spectroscopy in ovalbumin pulsed Macrophages
Outline: (§1)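 Pretreatment protocol. Strain 2 female guinea pigs immunized with OVA in CFA (100 μg OVA; 0.1 mL/foot); mineral oil given ip at day 14, peritoneal exudate collected 4 days later. Nylon-wool-enriched T cells (PELs) and irradiated (2100 rads) exudate macrophages each incubated with sugar derivative 18 h at 37 °C, then washed. Macrophages pulsed with OVA 100 μg/mL for 1 h at 37 °C and washed. Viability adjusted by trypan blue; populations mixed and cultured 72 h at 37 °C. [3H]thymidine (1 μCi) added 18-24 h before harvest; read by liquid scintillation as mean Δcpm ×10^-3.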

Cavia porcellus [2] = species on record: Cavia porcellus; assay: Effect on guinea pig T cell proliferation was tested by measuring the incorporation of [3H]-thymidine uptake at the concentration of 0 uM
Outline: (§2)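 Strain 2 female guinea pigs were immunized with 100 μg OVA in CFA split over the footpads. At day 14 they received mineral oil ip, and the exudate was collected 4 days later. T cells were enriched on nylon wool. 2×10^5 cells per well were cultured with 10% irradiated (2100 rads) exudate cells, OVA (10 μg/mL) and compound, for 72 h at 37 °C in 5% CO2. [3H]thymidine (1 μCi) was added 18-24 h before harvest. Triplicate wells; mean Δcpm ± SD.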

Cavia porcellus [3] = species on record: Cavia porcellus; assay: Inhibitory activity against [3H]thymidine uptake by cinnamyl 1-thioglycosides in guinea pig T cell proliferation; conditions: t-cell; outline: as §2
Cavia porcellus [4] = species on record: Cavia porcellus; assay: Effect on guinea pig T cell proliferation was tested by measuring the incorporation of [3H]thymidine uptake at the concentration of 10 uM; outline: as §2
Cavia porcellus [5] = species on record: Cavia porcellus; assay: Effect on guinea pig T cell proliferation was tested by measuring the incorporation of [3H]-thymidine uptake at the concentration of 100 uM; outline: as §2
Cavia porcellus [6] = species on record: Cavia porcellus; assay: Effect on guinea pig T cell proliferation was tested by measuring the incorporation of [3H]thymidine uptake at the concentration of 1000 uM; outline: as §2
Cavia porcellus [7] = species on record: Cavia porcellus; assay: Effect on guinea pig T cell proliferation was tested by measuring the incorporation of [3H]thymidine uptake at the concentration of 500 uM; outline: as §2
Cavia porcellus [8] = species on record: Cavia porcellus; assay: Effect on guinea pig T cell proliferation was tested by measuring the incorporation of [3H]thymidine uptake at the concentration of 750 uM; outline: as §2
Cavia porcellus [9] = species on record: Cavia porcellus; assay: [3H]thymidine uptake was determined by liquid scintillation spectroscopy in compound 4 pretreated OVA pulsed Macrophages plus OVA (10 ug/mL)
Outline: (§3)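 Guinea pig PELs and irradiated (2100 rads) exudate macrophages were each preincubated with compound (1 mM or 500 μM, depending on agent) for 18 h at 37 °C, then washed. Macrophages were pulsed with OVA 100 μg/mL for 1 h at 37 °C and washed. Cells were viability-adjusted by trypan blue and mixed, with or without OVA 10 μg/mL. Culture ran 72 h at 37 °C with [3H]thymidine read by scintillation, as mean Δcpm × 10^-3.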

Cavia porcellus [10] = species on record: Cavia porcellus; assay: [3H]thymidine uptake was determined by liquid scintillation spectroscopy in compound 4 treated Macrophages pretreated with 500 uM of 4 at 37 degree C for 18 h; conditions: in the assay text read “1 mM” for “500 uM”; outline: as §3
Cavia porcellus [11] = species on record: Cavia porcellus; assay: [3H]thymidine uptake was determined by liquid scintillation spectroscopy in 4 pretreated OVA pulsed Macrophages plus OVA (10 ug/mL) pretreated with 500 uM of 4 at 37 degree C for 18 h; conditions: in the assay text read “1 mM” for “500 uM”; outline: as §3
Cavia porcellus [12] = species on record: Cavia porcellus; assay: [3H]thymidine uptake was determined by liquid scintillation spectroscopy in Macrophages; outline: as §3
Cavia porcellus [13] = species on record: Cavia porcellus; assay: [3H]-Thymidine uptake was determined by liquid scintillation spectroscopy in Macrophages pretreated with 500 uM of 4 at 37 degree C for 18 h; conditions: in the assay text read “1 mM” for “500 uM”; outline: as §3
Cavia porcellus [14] = species on record: Cavia porcellus; assay: [3H]-Thymidine uptake was determined by liquid scintillation spectroscopy in OVA pulsed compound 4 pretreated Macrophages pretreated with 500 uM of 4 at 37 degree C for 18 h; conditions: in the assay text read “1 mM” for “500 uM”; outline: as §3
Cavia porcellus [15] = species on record: Cavia porcellus; assay: [3H]thymidine uptake was determined by liquid scintillation spectroscopy in compound 2 treated Macrophages; outline: as §3
Mus musculus [16] = assay: Compound was administered intraperitoneally to mice before increase in foot-pad thickness at a dose of 10 mg/kg; conditions: route intraperitoneal
Outline: (§4)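 DTH in A/J female mice (20-23 g): cyclophosphamide 200 mg/kg sc, then iv sensitization with 10^8 washed SRBC 3 days later. On day 6 after sensitization, one hind footpad challenged with 10^8 SRBC in 20 μL, the other given saline. Dosing ip or po to overnight-fasted mice 20 min before challenge. Swelling read at 24 and 48 h as antigen minus saline footpad (mm × 10), by constant-pressure caliper.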

Mus musculus [17] = assay: Compound was administered intraperitoneally to mice before increase in foot-pad thickness at a dose of 3 mg/kg; conditions: route intraperitoneal; outline: as §4
Mus musculus [18] = assay: Compound was administered orally to mice before increase in foot-pad thickness at a dose of 10 mg/kg; conditions: route oral; outline: as §4
Mus musculus [19] = assay: Compound was administered orally to mice before increase in foot-pad thickness at a dose of 3 mg/kg; conditions: route oral; outline: as §4
Mus musculus [20] = assay: Compound was administered orally to mice before increase in foot-pad thickness at a dose of 30 mg/kg; conditions: route oral; outline: as §4
Mus musculus [21] = assay: Percent reduction in mice after oral administration 10 mg/kg; outline: as §4
Mus musculus [22] = assay: Percent reduction in mice after intraperitoneal administration 3 mg/kg; outline: as §4
Mus musculus [23] = assay: Percent reduction in mice after intraperitoneal administration of 30 mg/kg; outline: as §4
Mus musculus [24] = assay: Percent reduction in mice after oral administration 3 mg/kg; outline: as §4
Mus musculus [25] = assay: Percent reduction in mice after oral administration of 30 mg/kg; outline: as §4
Mus musculus [26] = assay: Percent reduction in mice after intraperitoneal administration 10 mg/kg; outline: as §4
Cavia porcellus [27] = species on record: Cavia porcellus; assay: [3H]thymidine uptake was determined by liquid scintillation spectroscopy in ovalbumin (OVA) pulsed compound 4 treated Macrophages; outline: as §1
Cavia porcellus [28] = species on record: Cavia porcellus; assay: Effect on guinea pig T cell proliferation was tested by measuring the incorporation of [3H]thymidine uptake at the concentration of 250 uM; outline: as §2
Mus musculus [29] = assay: Compound was administered intraperitoneally to mice before increase in foot-pad thickness at a dose of 30 mg/kg; conditions: route intraperitoneal; outline: as §4
Cavia porcellus [30] = species on record: Cavia porcellus; assay: [3H]-Thymidine uptake was determined by liquid scintillation spectroscopy in ovalbumin (OVA) pulsed compound 2 treated Macrophages; outline: as §3
Cavia porcellus [31] = species on record: Cavia porcellus; assay: [3H]-Thymidine uptake was determined by liquid scintillation spectroscopy in compound 21 treated Macrophages pretreated with 500 uM of 21 at 37 degree C for 18 h; outline: as §3
Cavia porcellus [32] = species on record: Cavia porcellus; assay: [3H]-Thymidine uptake was determined by liquid scintillation spectroscopy in 21 pretreated OVA pulsed Macrophages plus OVA (10 ug/mL) pretreated with 500 uM of 21 at 37 degree C for 18 h; outline: as §3
Cavia porcellus [33] = species on record: Cavia porcellus; assay: [3H]thymidine uptake was determined by liquid scintillation spectroscopy in 3 treated Macrophages plus OVA (10 ug/mL); outline: as §3
Cavia porcellus [34] = species on record: Cavia porcellus; assay: [3H]-Thymidine uptake was determined by liquid scintillation spectroscopy in Macrophages pretreated with 500 uM 21 at 37 degree C for 18 h; outline: as §3
Cavia porcellus [35] = species on record: Cavia porcellus; assay: [3H]-Thymidine uptake was determined by liquid scintillation spectroscopy in OVA pulsed Macrophages pretreated with 500 uM of 21 at 37 degree C for 18 h; outline: as §3
Cavia porcellus [36] = species on record: Cavia porcellus; assay: [3H]thymidine uptake was determined by liquid scintillation spectroscopy in OVA pulsed compound 21 pretreated Macrophages pretreated with 500 uM of 21 at 37 degree C for 18 h; outline: as §3
Cavia porcellus [37] = species on record: Cavia porcellus; assay: [3H]-Thymidine uptake was determined by liquid scintillation spectroscopy in compound 21 pretreated Macrophages plus OVA (ug/mL) pretreated with 500 uM of 21 at 37 degree C for 18 h; outline: as §3
Cavia porcellus [38] = species on record: Cavia porcellus; assay: [3H]thymidine uptake was determined by liquid scintillation spectroscopy in compound 21 pretreated OVA pulsed Macrophages plus OVA (10 ug/mL); outline: as §3

CC1OC(SC/C=C/c2ccccc2)C(O)C(O)C1O (stereo in doubt; 4)
Delta cpm x10e-3 (Cavia porcellus [1]): 141.55
Activity (Cavia porcellus [2]): 72.8 Δcpm x10e-3
IC50 (Cavia porcellus [3]): 160 µM
Activity (Cavia porcellus [4]): 93.6 Δcpm x10e-3
Activity (Cavia porcellus [5]): 62.1 Δcpm x10e-3
Activity (Cavia porcellus [6]): 0.06 Δcpm x10e-3
Activity (Cavia porcellus [7]): 1.51 Δcpm x10e-3
Activity (Cavia porcellus [8]): 0.02 Δcpm x 10^-3
Delta cpm x10e-3 (Cavia porcellus [9]): 139.97
Delta cpm x10e-3 (Cavia porcellus [10]): 2.81
Delta cpm x10e-3 (Cavia porcellus [11]): 49.95
Delta cpm x10e-3 (Cavia porcellus [12]): 6.67
Delta cpm x10e-3 (Cavia porcellus [13]): 4.75
Delta cpm x10e-3 (Cavia porcellus [14]): 33.97
Delta cpm x10e-3 (Cavia porcellus [15]): 4.89
Activity (Mus musculus [16]): 2.78 mm x10
Activity (Mus musculus [17]): 4.6 mm x10
Activity (Mus musculus [18]): 0.96 mm x10
Activity (Mus musculus [19]): 0.98 mm x10
Activity (Mus musculus [20]): 0.77 mm x10
Reduction (Mus musculus [21]): 18%
Reduction (Mus musculus [22]): 13%
Reduction (Mus musculus [23]): 56%
Reduction (Mus musculus [24]): 16%
Reduction (Mus musculus [25]): 34%
Reduction (Mus musculus [26]): 47%
Delta cpm x10e-3 (Cavia porcellus [27]): 104.36
Activity (Cavia porcellus [28]): 5.8 Δcpm x10e-3
Activity (Mus musculus [29]): 2.34 mm x10

CC1OC(SC/C=C/c2ccccc2)C(O)C(O)C1O (stereo in doubt; 21)
Delta cpm x10e-3 (Cavia porcellus [30]): 13.97
Delta cpm x10e-3 (Cavia porcellus [1]): 45.43
Activity (Cavia porcellus [2]): 89.1 Δcpm x10e-3
IC50 (Cavia porcellus [3]): 102 µM
Activity (Cavia porcellus [4]): 86.5 Δcpm x10e-3
Activity (Cavia porcellus [5]): 66.3 Δcpm x10e-3
Activity (Cavia porcellus [6]): 0 Δcpm x10e-3
Activity (Cavia porcellus [7]): 0.11 Δcpm x10e-3
Activity (Cavia porcellus [8]): 0 Δcpm x 10^-3
Delta cpm x10e-3 (Cavia porcellus [31]): 1.62
Delta cpm x10e-3 (Cavia porcellus [32]): 3.82
Delta cpm x10e-3 (Cavia porcellus [33]): 14.22
Delta cpm x10e-3 (Cavia porcellus [12]): 1.46
Delta cpm x10e-3 (Cavia porcellus [34]): 1.34
Delta cpm x10e-3 (Cavia porcellus [35]): 29.03
Delta cpm x10e-3 (Cavia porcellus [36]): 2.63
Delta cpm x10e-3 (Cavia porcellus [37]): 2.63
Delta cpm x10e-3 (Cavia porcellus [38]): 11.14
Delta cpm x10e-3 (Cavia porcellus [15]): 2.26
Activity (Cavia porcellus [28]): 26.7 Δcpm x10e-3
